Data taken from ChEMBL document CHEMBL1144710, “epigenetic multiple ligands: mixed histone/protein methyltransferase, acetyltransferase, and class III deacetylase (sirtuin) inhibitors” (J Med Chem, 2008).
pIC50: −log10 of the molar value. The source made the active and inactive calls. Unless noted, the calls are words filed in the database; no cut-off is given here.

What was measured:
[1] = target: RmtA (Emericella nidulans, UniProt Q5VLE3); assay: Inhibition of Aspergillus nidulans RmtA
Summary of the method: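 Enzyme was GST-RmtA fusion expressed in E. coli BL21 and glutathione-affinity purified (500 ng), preincubated with compound for 15 min at room temperature. Then 20 µg chicken erythrocyte core histones and 0.55 µCi [3H]AdoMet were added, 30 min at 30 °C. Stopped with 25% TCA, filtered, counted by liquid scintillation.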

[2] = target: Protein arginine N-methyltransferase 1 (Homo sapiens) (UniProt Q99873); assay: Inhibition of human recombinant PRMT1 assessed as histone H4 methylation at 50 uM
Chain of Protein arginine N-methyltransferase 1 (Homo sapiens) (Q99873 whole entry, looked up): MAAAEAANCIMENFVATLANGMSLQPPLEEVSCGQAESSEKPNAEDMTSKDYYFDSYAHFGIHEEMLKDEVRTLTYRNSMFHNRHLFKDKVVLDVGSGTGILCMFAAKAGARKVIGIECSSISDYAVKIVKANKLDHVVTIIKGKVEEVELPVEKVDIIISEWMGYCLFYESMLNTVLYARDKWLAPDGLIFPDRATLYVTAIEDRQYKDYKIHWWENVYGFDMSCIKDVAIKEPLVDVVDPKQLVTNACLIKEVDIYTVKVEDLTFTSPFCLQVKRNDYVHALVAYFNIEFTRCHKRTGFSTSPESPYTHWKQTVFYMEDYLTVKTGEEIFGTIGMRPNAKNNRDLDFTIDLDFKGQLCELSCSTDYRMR

[3] = target: Protein arginine N-methyltransferase 1 (Homo sapiens) (UniProt Q99873); assay: Inhibition of human recombinant PRMT1 assessed as nuclear ribonucleoprotein Npl3p methylation at 100 uM
Summary of the method: (§1)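 Recombinant enzymes (0.2 µg) with substrate (0.5 µg: Npl3p for PRMT1, PABP1 for CARM1, histone H3 for SET7), 0.5 µM [3H]AdoMet and 100 µM compound in PBS pH 7.4 with 3.3% v/v DMSO, 90 min at 30 °C. Products separated by 10% SDS-PAGE, transferred to PVDF, detected by fluorography on film overnight.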

[4] = target: T1, Histone-arginine methyltransferase CARM1 (Homo sapiens) (UniProt Q86X55); assay: Inhibition of human recombinant CARM1 assessed as poly(A) binding protein 1 methylation at 100 uM; summary of the method: as §1
T1 sequence (whole entry): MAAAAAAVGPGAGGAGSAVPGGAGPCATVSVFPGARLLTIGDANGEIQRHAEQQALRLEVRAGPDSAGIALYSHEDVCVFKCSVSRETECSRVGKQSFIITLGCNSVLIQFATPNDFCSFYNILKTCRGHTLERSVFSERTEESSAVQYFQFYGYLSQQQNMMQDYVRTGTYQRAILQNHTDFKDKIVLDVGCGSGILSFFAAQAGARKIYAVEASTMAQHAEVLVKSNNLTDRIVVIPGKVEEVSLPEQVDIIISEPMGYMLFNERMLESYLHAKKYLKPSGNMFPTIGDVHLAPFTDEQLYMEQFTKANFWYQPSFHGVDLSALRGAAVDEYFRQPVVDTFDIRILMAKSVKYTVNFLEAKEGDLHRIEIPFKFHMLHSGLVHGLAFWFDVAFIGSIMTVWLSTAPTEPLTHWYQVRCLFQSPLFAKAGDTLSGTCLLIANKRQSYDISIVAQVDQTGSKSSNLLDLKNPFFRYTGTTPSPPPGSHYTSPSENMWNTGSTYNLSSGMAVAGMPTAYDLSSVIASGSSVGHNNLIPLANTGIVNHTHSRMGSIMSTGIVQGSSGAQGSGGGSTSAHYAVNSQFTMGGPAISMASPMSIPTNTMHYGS

[5] = system: U-937; assay: Inhibition of histone H3K4 methylation in human U937 cells at 50 uM after 24 hrs; assay type: functional, cell-based
Summary of the method: (§2)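 U937 cells treated at 50 µM for 24 h. Histones extracted with Triton buffer, then 0.2 M HCl overnight at 4 °C. 3–10 µg run on 15% SDS-PAGE and immunoblotted with anti-monomethyl-H3K4, monomethyl-H4R3 or dimethyl-H3R17 (1:500, overnight 4 °C), ECL detection. Loading controls: total H4 (H3K4), Ponceau Red (Arg marks).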

[6] = system: U-937; assay: Inhibition of histone H4R3 methylation in human U937 cells at 50 uM after 24 hrs; assay type: functional, cell-based; summary of the method: as §2
[7] = system: U-937; assay: Inhibition of histone H3R17 methylation in human U937 cells at 50 uM after 24 hrs; assay type: functional, cell-based; summary of the method: as §2
[8] = system: U-937; assay: Inhibition of human p300/CBP in U937 cells at 50 uM assessed as histone H3 acetylation; assay type: cell-based
Summary of the method: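 Source was U937 nuclear extract (10 µg per assay) as p300/CBP HAT, with histone H3 substrate and compound at 50 µM or DMSO control for 90 min. Acetyl-H3 detected by indirect ELISA, quantified against acetylated H3 peptide standard curves, […].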

[9] = target: T2, NAD-dependent protein deacetylase sirtuin-1 (Homo sapiens) (UniProt Q96EB6); assay: Inhibition of human SIRT1 at 25 uM
T2 sequence (whole entry): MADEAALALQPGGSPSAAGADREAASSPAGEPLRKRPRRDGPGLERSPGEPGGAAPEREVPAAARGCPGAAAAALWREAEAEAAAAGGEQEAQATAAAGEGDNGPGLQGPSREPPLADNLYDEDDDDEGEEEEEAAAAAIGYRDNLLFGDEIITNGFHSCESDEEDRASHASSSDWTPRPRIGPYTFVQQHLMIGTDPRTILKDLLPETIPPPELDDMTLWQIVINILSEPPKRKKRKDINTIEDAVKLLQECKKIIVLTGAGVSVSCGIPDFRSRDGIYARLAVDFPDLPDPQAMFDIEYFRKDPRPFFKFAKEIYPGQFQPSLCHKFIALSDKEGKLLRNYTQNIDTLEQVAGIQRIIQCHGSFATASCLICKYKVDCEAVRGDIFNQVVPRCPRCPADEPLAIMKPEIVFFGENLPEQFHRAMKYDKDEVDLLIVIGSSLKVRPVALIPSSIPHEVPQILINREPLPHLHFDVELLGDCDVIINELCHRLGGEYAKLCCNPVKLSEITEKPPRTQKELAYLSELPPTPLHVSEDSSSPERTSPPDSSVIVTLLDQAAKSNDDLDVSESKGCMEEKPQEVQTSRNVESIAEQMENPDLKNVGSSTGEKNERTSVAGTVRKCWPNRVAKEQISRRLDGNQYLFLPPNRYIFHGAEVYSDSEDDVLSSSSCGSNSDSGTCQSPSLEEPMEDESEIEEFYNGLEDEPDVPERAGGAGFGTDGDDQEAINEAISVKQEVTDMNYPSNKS
Summary of the method: (§3)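 Fluorescent two-stage assay. SIRT1 (1 U/well) or SIRT2 (5 U/well) with Fluor de Lys-SIRT1/2 substrate, NAD+ and compound at 25 µM, 37 °C for 2 h. Developer II containing nicotinamide then stopped the reaction and generated signal, read at ex 360/em 460 nm.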

[10] = target: T3, NAD-dependent protein deacetylase sirtuin-2 (Homo sapiens) (UniProt Q8IXJ6); assay: Inhibition of human SIRT2 at 25 uM; summary of the method: as §3
T3 sequence (whole entry): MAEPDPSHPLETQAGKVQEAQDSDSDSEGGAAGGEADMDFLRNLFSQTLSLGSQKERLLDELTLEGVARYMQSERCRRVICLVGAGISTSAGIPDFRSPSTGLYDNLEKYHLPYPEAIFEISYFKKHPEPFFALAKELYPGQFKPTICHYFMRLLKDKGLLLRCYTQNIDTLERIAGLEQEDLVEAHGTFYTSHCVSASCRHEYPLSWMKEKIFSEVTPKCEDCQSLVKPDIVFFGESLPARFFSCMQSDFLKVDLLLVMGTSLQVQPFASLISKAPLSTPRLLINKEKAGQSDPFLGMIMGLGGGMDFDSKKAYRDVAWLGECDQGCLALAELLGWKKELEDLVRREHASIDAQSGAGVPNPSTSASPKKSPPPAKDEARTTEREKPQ

[11] = system: U-937; assay: Cell cycle arrest in human U937 cells assessed as accumulation at S phase at 25 uM after 30 hrs; assay type: functional, cell-based
Summary of the method: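 U937 cells in RPMI with 10% fetal calf serum, HEPES and glutamine, kept at 200000 cells/mL; treated at 25 µM for 30 h, then the distribution across cell cycle phases was analysed.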

[12] = system: U-937; assay: Induction of apoptosis in human U937 cells at 25 uM after 30 hrs; assay type: functional
Summary of the method: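 Apoptosis read as caspase 3 activation by FACS, in U937 cells (RPMI, 10% fetal calf serum, 200000 cells/mL) exposed to 25 µM for 30 h.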

[13] = system: U-937; assay: Induction of granulocytic differentiation in human U937 cells assessed as CD11c expression at 5 uM after 30 hrs; assay type: functional
Summary of the method: (§4)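 U937 cells treated for 30 h, then stained with PE-conjugated CD11c (PE mouse IgG1 as control) for 30 min at 4 °C in the dark and resuspended in PBS with PI (0.25 µg/mL). Read-out is percent CD11c-positive/PI-negative cells, with dead PI-positive cells excluded. Coloured compounds limited the top dose to 5 µM or lower.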

[14] = target: T4, Histone-lysine N-methyltransferase SETD7 (Homo sapiens) (UniProt Q8WTS6); assay: Inhibition of human recombinant SET7 assessed as histone H3 protein methylation at 100 uM; summary of the method: as §1
T4 sequence (whole entry): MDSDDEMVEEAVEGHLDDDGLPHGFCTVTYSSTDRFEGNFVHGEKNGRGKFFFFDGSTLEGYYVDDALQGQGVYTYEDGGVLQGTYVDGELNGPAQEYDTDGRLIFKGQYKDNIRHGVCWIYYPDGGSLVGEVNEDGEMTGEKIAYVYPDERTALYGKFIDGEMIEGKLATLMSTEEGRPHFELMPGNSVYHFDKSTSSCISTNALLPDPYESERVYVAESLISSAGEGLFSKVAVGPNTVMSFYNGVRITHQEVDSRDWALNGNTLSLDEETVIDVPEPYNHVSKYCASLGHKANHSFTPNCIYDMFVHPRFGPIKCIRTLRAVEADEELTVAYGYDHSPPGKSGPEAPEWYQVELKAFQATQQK

[15] = system: U-937; assay: Induction of granulocytic differentiation in human U937 cells assessed as CD11c expression at 1 uM after 30 hrs; assay type: functional; conditions: 5 uM, in the assay text read “at 5 uM” for “at 1 uM”; summary of the method: as §4

Chain of RmtA (Q5VLE3 whole entry, the tested form may be a part): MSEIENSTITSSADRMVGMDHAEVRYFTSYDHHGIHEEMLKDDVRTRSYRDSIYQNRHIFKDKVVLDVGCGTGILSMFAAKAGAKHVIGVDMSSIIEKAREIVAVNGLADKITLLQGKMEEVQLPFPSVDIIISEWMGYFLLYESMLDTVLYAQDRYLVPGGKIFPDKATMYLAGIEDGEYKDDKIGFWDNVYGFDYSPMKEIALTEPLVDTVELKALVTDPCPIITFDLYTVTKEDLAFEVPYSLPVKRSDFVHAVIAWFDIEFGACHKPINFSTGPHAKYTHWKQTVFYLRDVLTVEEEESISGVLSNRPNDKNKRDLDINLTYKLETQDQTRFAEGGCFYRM

pIC50 [1]	Activity [2]	Activity [3]	Activity [4]	Activity [9]	Activity [10]	inhibition [2] [%]	Activity [14]	inhibition [9] [%]	inhibition [10] [%]	SMILES	Activity [5]	Activity [6]	Activity [7]	Activity [8]	Activity [11]	Activity [12] [%]	Activity [13] [%]	inhibition [8] [%]	Activity [15]
3.79	inactive	Active	Active	inactive	inactive	–	–	–	–	O=C(/C=C/c1ccc(O)c(Br)c1)/C=C/c1ccc(O)c(Br)c1	inactive	inactive	inactive	inactive	–	–	–	–	–
4.40	–	Active	Active	–	–	17	Active	60	65	O=C(/C=C/c1ccc(O)c(Br)c1)/C=C/c1cc(Br)c(O)c(Br)c1	inactive	Active	Active	–	Active	1	68.1	62	–
4.86	–	Active	Active	–	–	38	Active	13	9	O=C(Nc1cc(Br)c(O)c(Br)c1)c1cccc(C(=O)Nc2cc(Br)c(O)c(Br)c2)c1	–	Active	Active	–	–	–	–	81	inactive
4.54	–	inactive	inactive	–	–	61	–	35	37	O=C(/C=C/c1cc(Br)c(O)c(Br)c1)c1cc(Br)c(O)c(Br)c1	Active	Active	Active	–	–	–	–	16	–
4.21	–	Active	Active	–	–	86	Active	2	0	O=C(Nc1cccc(NC(=O)c2cc(Br)c(O)c(Br)c2)c1)c1cc(Br)c(O)c(Br)c1	–	Active	Active	–	–	–	–	83	inactive
4.85	–	Active	Active	–	–	44	Active	50	56	O=C1/C(=C/c2cc(Br)c(O)c(Br)c2)CCC/C1=C\c1cc(Br)c(O)c(Br)c1	Active	Active	Active	–	Active	2	70.9	96	–
–	–	–	–	–	–	–	–	–	–	CC(NC(=O)c1ccccc1/N=C/c1c(O)ccc2ccccc12)c1ccccc1 (stereo unspecified) [SIRTINOL]	–	–	–	–	–	7.5	7.5	–	–
4.43	–	Active	Active	–	–	31	Active	45	56	O=C(/C=C/c1cc(Br)c(O)c(Br)c1)c1ccc(C(=O)/C=C/c2cc(Br)c(O)c(Br)c2)cc1	–	Active	Active	–	–	–	–	0	inactive
4.32	–	Active	Active	–	–	70	Active	52	61	O=C(/C=C/c1cc(Br)c(O)c(Br)c1)CC(=O)/C=C/c1cc(Br)c(O)c(Br)c1	–	Active	Active	–	Active	10.5	33	58	–
4.40	–	inactive	inactive	–	–	36	–	35	38	O=C(/C=C/c1ccc(O)c(Br)c1)c1cc(Br)c(O)c(Br)c1	Active	Active	Active	–	–	–	–	0	–
